ChEMBL document CHEMBL1123499, “Synthesis, saludiuretic, and antihypertensive activity of 6,7-disubstituted 1(2H)- and 3,4-dihydro-1(2H)-phthalazinones” (1986)

Tests used:
[1] = organism: Rattus norvegicus; test: Compound was tested for antihypertensive activity in rat after 1 hr postdose; type: functional
Method in brief: (§1)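 DOCA/saline hypertensive Sprague-Dawley rats (250-350 g), six per group, given 10 mg/kg doca s.c. daily with saline until systolic BP reached 170 mmHg (usually 3-4 weeks). Oral 25 mg/kg in 5 mL/kg 1% methylcellulose. Systolic BP by tail-cuff before and 1, 4, 24 h after; drop reported as mean ± SD.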

[2] = organism: Rattus norvegicus; test: Compound was tested for antihypertensive activity in rat after 24 hr postdose; type: functional; method in brief: as §1
[3] = organism: Rattus norvegicus; test: Compound was tested for antihypertensive activity in rat after 4 hr postdose; type: functional; method in brief: as §1
[4] = organism: Rattus norvegicus; test: Diuretic activity in rats at time intervals of 0-24 hours; type: functional, Urine
Method in brief: (§2)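 Male Sabra rats (170-200 g), starved 18 h, given 50 mg/kg by stomach tube in saline (25 mL/kg load), eight per compound, saline and furosemide controls run alongside. Held two per metabolic cage at 22 °C without food or water. Urine volume measured at 5 and 24 h collections.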

[5] = organism: Rattus norvegicus; test: Diuretic activity in rats at time intervals of 0-5 hours; type: functional, Urine; method in brief: as §2
[6] = organism: Rattus norvegicus; test: Diuretic activity in rats at time intervals of 5-24 hours; type: functional, Urine; method in brief: as §2
[7] = organism: Rattus norvegicus; test: Saluretic activity in rats after 5-24 hours, as sodium ion concentration in urine; type: functional
Method in brief: (§3)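 Male Sabra rats (170-200 g), fasted 18 h, dosed orally 50 mg/kg in saline at 25 mL/kg, eight per compound, two per metabolic cage, no food or water. Urine collected 5 and 24 h after dosing and centrifuged. Chloride titrated with Hg(NO3)2/diphenylcarbazone after HNO3 acidification; Na+ and K+ by atomic absorption.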

[8] = organism: Rattus norvegicus; test: Saluretic activity in rats after 0-24 hours, as chloride ion concentration in urine; type: functional; method in brief: as §3
[9] = organism: Rattus norvegicus; test: Saluretic activity in rats after 0-24 hours, as potassium ion concentration in urine; type: functional; method in brief: as §3
[10] = organism: Rattus norvegicus; test: Saluretic activity in rats after 0-24 hours, as sodium ion concentration in urine; type: functional; method in brief: as §3
[11] = organism: Rattus norvegicus; test: Saluretic activity in rats after 0-5 hours, as chloride ion concentration in urine; type: functional; method in brief: as §3
[12] = organism: Rattus norvegicus; test: Saluretic activity in rats after 0-5 hours, as sodium ion concentration in urine; type: functional; method in brief: as §3
[13] = organism: Rattus norvegicus; test: Saluretic activity in rats after 5-24 hours, as chloride ion concentration in urine; type: functional; method in brief: as §3
[14] = organism: Rattus norvegicus; test: Saluretic activity in rats after 5-24 hours, as potassium ion concentration in urine; type: functional; method in brief: as §3
[15] = organism: Rattus norvegicus; test: Saluretic activity in rats after 0-5 hours, as potassium ion concentration in urine; type: functional; method in brief: as §3
[16] = organism: Rattus norvegicus; test: Saluretic activity in rats after 0-24 hours, as ratio of Na+/K+ ion concentration in urine; type: functional; method in brief: as §3
[17] = organism: Rattus norvegicus; test: Saluretic activity in rats after 0-5 hours, as ratio of Na+/K+ ion concentration in urine; type: functional; method in brief: as §3
[18] = organism: Rattus norvegicus; test: Saluretic activity in rats after 5-24 hours, as ratio of Na+/K+ ion concentration in urine; type: functional; method in brief: as §3
[19] = tested on: Rattus norvegicus; test: Blood pressure was measured in spontaneously hypertensive rat after po administration at 24 hr; type: functional
Method in brief: (§4)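 Male-unspecified SHR (250-350 g; baseline BP at least 170 mmHg by indirect tail-cuff plethysmography), nonanesthetized, five per group. Single oral dose of 75 mg/kg. Indirect BP and heart rate recorded before dosing and 4, 8 and 24 h after. Group means reported, BP ± SEM.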

[20] = tested on: Rattus norvegicus; test: Blood pressure was measured in spontaneously hypertensive rat after po administration at 4 hr; type: functional; method in brief: as §4
[21] = tested on: Rattus norvegicus; test: Blood pressure was measured in spontaneously hypertensive rat after po administration at 8 hr; type: functional; method in brief: as §4
[22] = tested on: Rattus norvegicus; test: The heart rate was measured in spontaneous hypertensive rat after po administration at 4 hr; type: functional; method in brief: as §4
[23] = tested on: Rattus norvegicus; test: The heart rate was measured in spontaneously hypertensive rat after po administration at 24 hr; type: functional; method in brief: as §4
[24] = tested on: Rattus norvegicus; test: The heart rate was measured in spontaneously hypertensive rat after po administration at 8 hr; type: functional; method in brief: as §4

| SMILES | Decrease in blood pressure [1] [mmHg] | Decrease in blood pressure [2] [mmHg] | Decrease in blood pressure [3] [mmHg] | Diuretic activity [4] [mL] | Diuretic activity [5] [mL] | Diuretic activity [6] [mL] | Saluretic activity [7] [m equiv kg-1] | Saluretic activity [8] [m equiv kg-1] | Saluretic activity [9] [m equiv kg-1] | Saluretic activity [10] [m equiv kg-1] | Saluretic activity [11] [m equiv kg-1] | Saluretic activity [12] [m equiv kg-1] | Saluretic activity [13] [m equiv kg-1] | Saluretic activity [14] [m equiv kg-1] | Saluretic activity [15] [m equiv kg-1] | Ratio [16] | Ratio [17] | Ratio [18] | also measured |
| --- | --- | --- | --- | --- | --- | --- | --- | --- | --- | --- | --- | --- | --- | --- | --- | --- | --- | --- | --- |
| NS(=O)(=O)c1cc2c(O)nncc2cc1Cl | 13.7 | 38 | 33.7 | 11.3 | 7.7 | 3.6 | 4.21 | 13.97 | 5.06 | 12.37 | 9.87 | 8.16 | 4.1 | 2.51 | 2.55 | 2.44 | 3.18 | 1.68 | – |
| NS(=O)(=O)c1cc2c(=O)n(Cc3ccccc3)ncc2cc1Cl | 23 | 47 | 36 | 10.8 | 5.9 | 4.9 | 5.92 | 13.69 | 5.3 | 12.32 | 7.97 | 6.4 | 5.72 | 3.36 | 1.94 | 2.32 | 3.29 | 1.78 | BP [19]: 170.2 mmHg; Delta blood pressure [19]: 14.6 mmHg; BP [20]: 163.2 mmHg; Delta blood pressure [20]: 23.4 mmHg; BP [21]: 149 mmHg; Delta blood pressure [21]: 40.2 mmHg; Heart rate [22]: 399.6 beats min-1; Heart rate [23]: 402 beats min-1; Heart rate [24]: 411.6 beats min-1 |
| NS(=O)(=O)c1cc2cnn(Cc3ccccc3)c(=O)c2cc1Cl | 35.3 | 4.7 | 54.3 | 6.2 | 2.6 | 3.6 | 6.29 | 8.9 | 5.74 | 8.79 | 2.9 | 2.5 | 6 | 3.9 | 1.84 | 1.53 | 1.36 | 1.62 | – |
| NS(=O)(=O)c1cc(C(=O)O)c(NCc2ccco2)cc1Cl [FUROSEMIDE] | 35.8 | 5.3 | 59.2 | 22 | 19.2 | 3 | 3.02 | 17.85 | 8.78 | 16.22 | 16.2 | 13.2 | 1.65 | 4.42 | 4.36 | 1.85 | 3.03 | 0.68 | – |
